{"source": "ChEMBL document CHEMBL1914298", "about": "“Synthesis and inhibition study of monoamine oxidase, indoleamine 2,3-dioxygenase and tryptophan 2,3-dioxygenase by 3,8-substituted 5H-indeno[1,2-c]pyridazin-5-one derivatives” (Eur J Med Chem, 2011)", "key": {"[1]": {"target": "T1, Amine oxidase [flavin-containing] A (Homo sapiens, UniProt P21397)", "T1 sequence (P21397 whole entry)": "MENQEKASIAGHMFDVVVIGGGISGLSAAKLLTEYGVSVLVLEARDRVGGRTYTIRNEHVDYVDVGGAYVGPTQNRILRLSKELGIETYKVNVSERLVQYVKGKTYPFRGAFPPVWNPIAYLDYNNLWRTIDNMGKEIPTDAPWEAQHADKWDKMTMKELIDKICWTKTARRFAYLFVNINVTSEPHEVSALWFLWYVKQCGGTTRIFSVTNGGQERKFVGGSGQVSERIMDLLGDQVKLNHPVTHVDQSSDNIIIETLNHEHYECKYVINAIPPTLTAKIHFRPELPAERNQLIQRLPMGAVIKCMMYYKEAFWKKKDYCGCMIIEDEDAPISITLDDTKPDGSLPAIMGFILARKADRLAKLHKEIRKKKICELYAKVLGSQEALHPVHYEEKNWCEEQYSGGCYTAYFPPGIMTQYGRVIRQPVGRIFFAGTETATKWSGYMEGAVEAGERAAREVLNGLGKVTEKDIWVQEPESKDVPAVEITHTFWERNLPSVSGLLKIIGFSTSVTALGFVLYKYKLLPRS", "test": "(§1) Inhibition of human recombinant MAOA expressed in baculovirus-infected BTI insect cells at 10 uM after 1 hr by MAO-GLO two-step bioluminescence assay", "settings": "1 h, 10 µM", "method_in_brief": "(§2)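 Recombinant human MAO-A or MAO-B from baculovirus-infected BTI insect cells; test compound at […], in triplicate in vitro; activity measured by luminescent method (Valley et al.); percent inhibition given as mean ± SD, n = 3.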"}, "[2]": {"target": "T2, MAO-B (amine oxidase [flavin-containing] B) (Homo sapiens, UniProt P27338)", "T2 sequence (P27338 whole entry)": "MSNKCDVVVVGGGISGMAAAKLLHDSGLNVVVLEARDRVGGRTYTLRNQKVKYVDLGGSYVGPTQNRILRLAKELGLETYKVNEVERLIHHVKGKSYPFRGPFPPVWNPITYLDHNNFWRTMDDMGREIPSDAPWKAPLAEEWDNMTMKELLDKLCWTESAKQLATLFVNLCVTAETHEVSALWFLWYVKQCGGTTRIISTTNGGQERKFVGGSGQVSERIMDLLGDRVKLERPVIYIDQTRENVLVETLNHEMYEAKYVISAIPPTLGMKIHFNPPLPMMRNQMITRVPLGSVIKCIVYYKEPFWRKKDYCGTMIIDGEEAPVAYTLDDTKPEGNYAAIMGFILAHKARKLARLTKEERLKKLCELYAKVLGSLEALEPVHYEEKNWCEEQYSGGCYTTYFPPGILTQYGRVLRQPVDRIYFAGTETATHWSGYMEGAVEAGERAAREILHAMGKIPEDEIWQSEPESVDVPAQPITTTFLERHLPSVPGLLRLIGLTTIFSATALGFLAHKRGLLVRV", "test": "Inhibition of human recombinant MAOB expressed in baculovirus-infected BTI insect cells at 10 uM after 1 hr by MAO-GLO two-step bioluminescence assay", "method_in_brief": "as §2"}, "[3]": {"target": "Indoleamine 2,3-dioxygenase 1 (Homo sapiens) (UniProt P14902)", "sequence (P14902 whole entry, looked up)": "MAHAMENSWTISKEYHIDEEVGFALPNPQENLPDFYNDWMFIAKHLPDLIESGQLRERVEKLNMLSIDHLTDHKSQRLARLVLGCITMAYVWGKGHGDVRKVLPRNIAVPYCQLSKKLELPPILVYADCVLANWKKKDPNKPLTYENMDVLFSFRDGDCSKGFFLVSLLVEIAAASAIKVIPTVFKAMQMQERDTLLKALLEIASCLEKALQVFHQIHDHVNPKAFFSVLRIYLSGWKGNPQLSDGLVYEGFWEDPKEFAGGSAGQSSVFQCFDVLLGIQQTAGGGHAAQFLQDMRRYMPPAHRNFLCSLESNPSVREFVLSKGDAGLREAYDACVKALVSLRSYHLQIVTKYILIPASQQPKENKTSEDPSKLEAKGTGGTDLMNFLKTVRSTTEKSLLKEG", "test": "Inhibition of human IDO using L-tryptophan as substrate at 25 uM by colorimetric method", "method_in_brief": "(§3)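 Human IDO activity read colourimetrically, rmTDO activity read fluorometrically; compounds tested in vitro at […]; percent inhibition as mean ± SD, n = 3.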"}, "[4]": {"target": "T3, Tryptophan 2,3-dioxygenase (Ralstonia metallidurans (strain CH34 / ATCC 43123 / DSM 2839)) (UniProt Q1LK00)", "T3 sequence (whole entry)": "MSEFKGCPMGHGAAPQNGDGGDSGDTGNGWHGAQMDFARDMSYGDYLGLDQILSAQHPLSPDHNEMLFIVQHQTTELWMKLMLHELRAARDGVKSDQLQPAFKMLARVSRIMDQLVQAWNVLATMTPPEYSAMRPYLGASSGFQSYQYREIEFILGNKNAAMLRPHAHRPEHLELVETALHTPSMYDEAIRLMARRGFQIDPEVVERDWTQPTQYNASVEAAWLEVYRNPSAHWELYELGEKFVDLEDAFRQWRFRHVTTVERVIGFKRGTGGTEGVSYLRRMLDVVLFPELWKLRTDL", "test": "Inhibition of Ralstonia metallidurans TDO using L-tryptophan as substrate at 25 uM by fluorimetric method", "settings": "Cupriavidus metallidurans", "method_in_brief": "as §3"}, "[5]": {"target": "T4, MAO-A (amine oxidase [flavin-containing] A) (Homo sapiens, UniProt P21397)", "T4 sequence (P21397 whole entry)": "T1 sequence (P21397 whole entry)", "test": "as §1", "method_in_brief": "as §2"}, "[6]": {"target": "T5, Amine oxidase [flavin-containing] B (Homo sapiens, UniProt P27338)", "T5 sequence (P27338 whole entry)": "T2 sequence (P27338 whole entry)", "test": "Inhibition of human recombinant MAOB expressed in baculovirus-infected BTI insect cells by Lineweaver-Burk plot analysis"}, "[7]": {"target": "T5, Amine oxidase [flavin-containing] B", "test": "Inhibition of human recombinant MAOB expressed in baculovirus-infected BTI insect cells after 1 hr by Cheng-Prusoff equation analysis"}}, "note": "pKi: −log10 of the molar value. The source made the active and inactive calls. The rule behind the calls is not given here.", "data": [{"compound": "COc1ccc2c(c1)-c1nnc(-c3cccc(C(F)(F)F)c3)cc1C2=O", "values": [{"measurement": "inhibition (INH)", "setting": "[1]", "value": "Not Active"}, {"measurement": "inhibition at 1 h, 10 µM", "setting": "[2]", "value": 36, "unit": "%"}, {"measurement": "inhibition", "setting": "[3]", "value": "inactive"}, {"measurement": "inhibition", "setting": "[4]", "value": 18, "unit": "%"}]}, {"compound": "O=C1c2ccc(OCCCC(F)(F)F)cc2-c2nnc(-c3cccc(C(F)(F)F)c3)cc21", "values": [{"measurement": "inhibition (INH)", "setting": "[1]", "value": "Not Active"}, {"measurement": "inhibition at 1 h, 10 µM", "setting": "[2]", "value": 57, "unit": "%"}, {"measurement": "inhibition", "setting": "[3]", "value": "inactive"}, {"measurement": "inhibition", "setting": "[4]", "value": 20, "unit": "%"}]}, {"compound": "Cc1cc2c(nn1)-c1cc(OCc3cccc(Cl)c3)ccc1C2=O", "values": [{"measurement": "inhibition at 1 h, 10 µM", "setting": "[5]", "value": 15, "unit": "%"}, {"measurement": "inhibition at 1 h, 10 µM", "setting": "[2]", "value": 93, "unit": "%"}, {"measurement": "inhibition", "setting": "[3]", "value": 25, "unit": "%"}, {"measurement": "inhibition", "setting": "[4]", "value": 19, "unit": "%"}, {"measurement": "pKi", "setting": "[6]", "value": 6.96}, {"measurement": "pKi", "setting": "[7]", "value": 6.80}]}, {"compound": "O=C1c2ccc(OCc3ccccc3)cc2-c2nnc(-c3cccc(C(F)(F)F)c3)cc21", "values": [{"measurement": "inhibition at 1 h, 10 µM", "setting": "[5]", "value": 10, "unit": "%"}, {"measurement": "inhibition at 1 h, 10 µM", "setting": "[2]", "value": 7, "unit": "%"}, {"measurement": "inhibition", "setting": "[3]", "value": 17, "unit": "%"}, {"measurement": "inhibition", "setting": "[4]", "value": "inactive"}]}, {"compound": "Cc1cccc(COc2ccc3c(c2)-c2nnc(C)cc2C3=O)c1", "values": [{"measurement": "inhibition at 1 h, 10 µM", "setting": "[5]", "value": 17, "unit": "%"}, {"measurement": "inhibition at 1 h, 10 µM", "setting": "[2]", "value": 90, "unit": "%"}, {"measurement": "inhibition", "setting": "[3]", "value": 14, "unit": "%"}, {"measurement": "inhibition", "setting": "[4]", "value": 66, "unit": "%"}, {"measurement": "pKi", "setting": "[7]", "value": 6.32}]}, {"compound": "Cc1cc2c(nn1)-c1cc(OCCCC(F)(F)F)ccc1C2=O", "values": [{"measurement": "inhibition (INH)", "setting": "[1]", "value": "Not Active"}, {"measurement": "inhibition at 1 h, 10 µM", "setting": "[2]", "value": 92, "unit": "%"}, {"measurement": "inhibition", "setting": "[3]", "value": 19, "unit": "%"}, {"measurement": "inhibition", "setting": "[4]", "value": 31, "unit": "%"}]}]}
